From ChEMBL document CHEMBL2040798, “One-pot synthesis of novel isoindoline-1,3-dione derivatives bearing 1,2,4-triazole moiety and their preliminary biological evaluation” (Eur J Med Chem, 2012) come the findings set out here.

For one test, the system named is Pyricularia grisea. Briefly: Growth inhibition of Phyricularia oryzae Cav. at 150 mg/mL after 48 hrs by mycelium growth rate method. The conditions noted are these: read-out: GI. It is filed as functional. Set-up: dose or concentration left out as unconfirmed.
For test [1], the system named is HepG2. Briefly: Cytotoxicity against human HepG2 cells after 48 hrs by MTT assay. The format is functional, cell-based. Conditions: HepG2, 48 h. Put shortly:
(§1)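 MTT assay. Cells kept in DMEM with 10% FBS. HepG2 seeded at 1 × 10^4 cells/well; A549, PC-3M and MKN45 at 1.6 × 10^4 cells/well. Attachment 24 h at 37 °C. Compounds diluted in medium from 10 mM DMSO stocks; 0.1% DMSO served as negative control. Exposure 48 h at 37 °C, then MTT for 3 h. Formazan dissolved in DMSO and read at 570 nm. IC50 from a concentration series; mean of three independent experiments.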

For test [2], the system named is A549. Briefly: Cytotoxicity against human A549 cells after 48 hrs by MTT assay. It is filed as functional, cell-based. The conditions noted are these: A549, 48 h. Put shortly:
as §1
Background: Tetrazolium dyes change colour on reduction, which living cells bring about.

Test [3] can be described thus: Cytotoxicity against human PC3M cells after 48 hrs by MTT assay. It is filed as functional, cell-based. The conditions noted are these: PC-3M. Put shortly: as §1
A further test relates to MKN-45. Briefly: Cytotoxicity against human MKN45 cells after 48 hrs by MTT assay. It is filed as functional, cell-based. Conditions: MKN-45, 48 h. An outline of the steps:
as §1

Test [4] has as its system A549. Briefly: Ratio of Fluorouracil IC50 to compound IC50 for human A549 cells. It is filed as functional.
The test system of test [5] is HepG2. Briefly: Ratio of Fluorouracil IC50 to compound IC50 for human HepG2 cells. The format is functional.
Test [6] concerns HepG2. Briefly: Cell cycle arrest in human HepG2 cells assessed as Sub-G0 phase cells at 4 uM after 24 hrs by flow cytometry (reference value: 2.48%). It is filed as functional. (In general: In flow cytometry, cells or beads pass a laser one at a time.)
In test [7] the test system is HepG2. Briefly: Cell cycle arrest in human HepG2 cells assessed as G0/G1 phase cells at 4 uM after 24 hrs by flow cytometry (reference value: 54.65%). It is filed as functional.
In test [8] the test system is HepG2. Briefly: Cell cycle arrest in human HepG2 cells assessed as S phase cells at 4 uM after 24 hrs by flow cytometry (reference value: 29.84%). The format is functional.
Test [9] deals with HepG2. Briefly: Cell cycle arrest in human HepG2 cells assessed as G2/M phase cells at 4 uM after 24 hrs by flow cytometry (reference value: 16.38%). The format is functional.
Test [10] has as its system HepG2. Briefly: Cell cycle arrest in human HepG2 cells assessed as Sub-G0 phase cells at 8 uM after 24 hrs by flow cytometry (reference value: 2.48%). The format is functional.
In test [11] the test system is HepG2. Briefly: Cell cycle arrest in human HepG2 cells assessed as G0/G1 phase cells at 8 uM after 24 hrs by flow cytometry (reference value: 54.65%). It is filed as functional.
Test [12] concerns HepG2. Briefly: Cell cycle arrest in human HepG2 cells assessed as S phase cells at 8 uM after 24 hrs by flow cytometry (reference value: 29.84%). The format is functional.
Test [13] deals with HepG2. Briefly: Cell cycle arrest in human HepG2 cells assessed as G2/M phase cells at 8 uM after 24 hrs by flow cytometry (reference value: 16.38%). It is filed as functional.
Test [14] has as its system HepG2. Briefly: Cell cycle arrest in human HepG2 cells assessed as Sub-G0 phase cells at 16 uM after 24 hrs by flow cytometry (reference value: 2.48%). It is filed as functional.
For test [15], the system named is HepG2. Briefly: Cell cycle arrest in human HepG2 cells assessed as G0/G1 phase cells at 16 uM after 24 hrs by flow cytometry (reference value: 54.65%). The format is functional.
Test [16] concerns HepG2. Briefly: Cell cycle arrest in human HepG2 cells assessed as S phase cells at 16 uM after 24 hrs by flow cytometry (reference value: 29.84%). It is filed as functional.
In test [17] the test system is HepG2. Briefly: Cell cycle arrest in human HepG2 cells assessed as G2/M phase cells at 16 uM after 24 hrs by flow cytometry (reference value: 16.38%). The format is functional.
For test [18], the system named is HepG2. Briefly: Induction of apoptosis in human HepG2 cells after 24 hrs by flow cytometry. The format is functional, cell-based.

Molecules are shown by their SMILES. Bounds are passed on as bounds.

For orientation: IC50 means the concentration that inhibits the measured activity by half. Consider `COc1cc(-c2nnc(SCC(=O)c3ccc(C)cc3)n2N2C(=O)c3ccccc3C2=O)cc(OC)c1OC`, for which the inhibition of growth in the test with Pyricularia grisea was less than 50%. In addition, the IC50 in the test with HepG2 [1] amounted to 9.44 µM; in the test on A549 [2] it was 6.76 µM; in [3], 11.7 µM; in the test with MKN-45, 9.62 µM. Besides, the “Ratio IC50” value with A549 [4] and in the test with HepG2 [5] was 4 each time. The Activity in the test on HepG2 [6] is on record as 15.05%; in the test with HepG2 [7], 40.73%; in the test with HepG2 [8], 25.41%; in the test on HepG2 [9], 14.4%; in the test on HepG2 [10], 29.22%; in the test on HepG2 [11] it was 37.45%. For the same compound, the Activity with HepG2 [12] was 17.5%; in the test with HepG2 [13], 11.38%; in the test with HepG2 [14], 32.58%; with HepG2 [15], 36.7%; with HepG2 [16], 21.07%; in the test on HepG2 [17], 6.31%. Besides, the Activity entry in the test with HepG2 [18] was “Dose-dependent effect”.

As to `COc1ccc(C(=O)CSc2nnc(-c3cc(OC)c(OC)c(OC)c3)n2N2C(=O)c3ccccc3C2=O)cc1`, the inhibition of growth with Pyricularia grisea is less than 50%. Moreover, the IC50 with HepG2 [1] came out at 28.7 µM; with A549 [2], 30 µM; in test [3], 32.8 µM; with MKN-45, 37.2 µM.

For `CCCc1nnc(SCC(=O)c2ccc(C)cc2)n1N1C(=O)c2ccccc2C1=O`, in the test on Pyricularia grisea, the inhibition of growth was not below 80%. Besides, the IC50 (in the test with HepG2 [1]; in the test on A549 [2]; in test [3]; with MKN-45) was more than 200 µM each time.
